UHRF1 binding: UHRF1 methylated DNA binding inhibitors, primary screen, counter-screen for MBD2 inhibitor project, biochemical, TR-FRET, human UHRF1, single concentration; E3 ubiquitin-protein ligase UHRF1 (Homo sapiens), Q96T88; UHRF1 binding to methylated oligo; inhibition, % at 4.4 µM; actives 0.75% (n = 370,000); AID 687016, 2013; in the data active = inhibition above about 21%;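 also: UHRF1 SRA domain binding a hemimethylated CpG hairpin DNA probe; 0% = median of test compound wells and 100% = reference inhibitor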
CSN deneddyl inh: inhibitors of CSN-mediated cullin deneddylation, primary screen, biochemical, fluorescence polarization, uHTS. COP9 signalosome complex subunit 5 (Homo sapiens), Q92905. Purified CSN, SCF-Nedd8-OG deneddylation. inhibition, % at 12.5 µM. actives 0.38% (n = 360,000);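 active = pattern-corrected inhibition above about 35%, with an unprinted fluorescence ratio check between 0.5 and 1.5, limit read from the data, passing the limit was not always enough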;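 also: 0% = enzyme with substrate and 100% = substrate without enzyme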
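Test system: purified human Csn5 enzyme expressed in HEK293T cells. Amount: 0.24 nM enzyme. Reagent: SCFSkp2-Nedd8OG substrate at 10 nM final. Schedule: 90 min incubation of compound, enzyme and substrate at room temperature. Detection: fluorescence polarization. Read-out: % inhibition of substrate cleavage by Csn5.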
ATG4B inh: ATG4B protease inhibitors, primary screen, biochemical, fluorescence, uHTS; Cysteine protease ATG4B (Homo sapiens), Q9Y4P1; actives 0.51% (n = 340,000); inhibition, % at 8.33 µM; ATG4B cleavage of LC3-PLA2, NBD-HPC fluorescence, 1 h; in the data active = inhibition above about 40%
LEDGF integ inh: blockers of LEDGF/p75-dependent integrase strand transfer – biochemical, TR-FRET, high throughput, primary screen | actives 0.64% (n = 370,000) | inhibition, % at 3.7 µM | HIV-1 integrase (with human LEDGF/p75) | TR-FRET IN-LEDGF/p75 DNA integration, Eu/Cy5 | AID 743269, 2014;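 active = inhibition above the screen-wide mean plus 3 SD, cut at about 13% in these data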;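 also: signal is the Cy5 over europium emission ratio at 671 and 618 nm; 0% = plate median of compound wells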
rCAG binder: binders of r(CAG) RNA repeats, primary screen, biochemical, fluorescence | actives 1.3% (n = 370,000) | inhibition, % at 3 µM | r(CAG) RNA repeat, TO-PRO-1 dye displacement fluorescence;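 active = inhibition above the plate cutoff, the mean of all test compounds on that plate plus 3 SD, cut at about 35% in these data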;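 also: 0% = DMSO alone and 100% = 100 µM mitoxantrone as full dye displacement; higher means more dye released from RNA so lower well fluorescence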
MBD2 DNA inh: inhibitors of MBD2 binding to methylated DNA, primary screen, biochemical, TR-FRET, DNA-binding domain, human; Methyl-CpG-binding domain protein 2 (Homo sapiens), Q9UBB5; inhibition, % at 4.4 µM; MBD2 binding to methylated oligonucleotide; actives 0.31% (n = 370,000); in the data active = inhibition above about 13%
Target sequence (Q9UBB5 whole entry, looked up, the tested form may be a part): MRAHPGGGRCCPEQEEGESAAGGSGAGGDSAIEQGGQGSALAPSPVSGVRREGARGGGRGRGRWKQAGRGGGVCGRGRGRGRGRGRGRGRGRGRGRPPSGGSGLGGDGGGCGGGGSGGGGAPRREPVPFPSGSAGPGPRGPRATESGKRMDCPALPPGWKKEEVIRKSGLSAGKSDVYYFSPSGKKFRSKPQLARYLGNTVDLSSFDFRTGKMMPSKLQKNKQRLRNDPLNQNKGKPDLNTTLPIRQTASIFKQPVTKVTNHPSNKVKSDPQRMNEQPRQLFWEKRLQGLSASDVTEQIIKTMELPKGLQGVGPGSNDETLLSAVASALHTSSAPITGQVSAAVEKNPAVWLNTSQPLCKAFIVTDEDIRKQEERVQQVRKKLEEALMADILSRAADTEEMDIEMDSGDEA
ATG4B conf: ATG4B protease inhibitors, retest, confirmation, biochemical, fluorescence, single concentration; actives 92% (n = 320); shares compounds with ATG4B inh; ATG4B protease fluorescent substrate cleavage assay; inhibition, % at 8.33 µM; in the data active = inhibition above about 39%
PLA2 ctr: PLA2 enzyme inhibition, counter-screen for ATG4B inhibitor project, biochemical, single concentration, uHTS hits; shares compounds with ATG4B inh; purified PLA2, NBD-C6-HPC fluorescence, 45 min; inhibition, % at 8.33 µM; actives 66% (n = 1,600); AID 588402, 2011; in the data active = inhibition above about 50%
Target sequence (P04054 whole entry, looked up): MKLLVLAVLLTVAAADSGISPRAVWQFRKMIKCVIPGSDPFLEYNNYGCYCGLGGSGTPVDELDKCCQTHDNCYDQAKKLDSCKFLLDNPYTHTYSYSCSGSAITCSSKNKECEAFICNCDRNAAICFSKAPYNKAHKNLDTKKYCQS
Numbers without * were called inactive; i = inactive; . = not tested or not shown. Only some compounds are listed: those with a hit (about 3.1% of all), similar ones and a draw of the others.

SMILES | UHRF1 binding | CSN deneddyl inh | ATG4B inh | LEDGF integ inh | rCAG binder | MBD2 DNA inh | PLA2 ctr | others
Cc1sc2nc(C3CC3)nc(SCC(=O)N3CC(=O)Nc4ccccc43)c2c1C | -3 | 4 | 69* | 2 | 6 | -2 | 77*
O=C(OCc1cn(Cc2ccccc2)nn1)N1CCCC1 | -4 | . | . | 4 | 1 | -4 | .
COc1cccc(N2CCN(CC(=O)NCc3ccc(F)cc3)CC2)c1 | 0 | . | . | 1 | 0 | -2 | .
Cn1cccc1C(=O)NC(=O)COC(=O)CC12CC3CC(CC(C3)C1)C2 | -2 | 7 | 62* | 3 | -1 | -4 | 54*
CC(OC(=O)C1=Cc2ccccc2OC1)C(=O)NC1CCCC1 (stereo unspecified) | -4 | 3 | -1 | 2 | 2 | -8 | .
CC(C)COC(=O)c1ccc(N2C(=O)c3ccccc3C2=O)cc1 | 9 | 2 | 45* | 0 | -5 | 6 | 17 | ATG4B conf=67*
CCOC(=O)COc1ccc(S(=O)(=O)N2CCN(c3ccccc3F)CC2)cc1 | 5 | 5 | 2 | 0 | -4 | 11 | .
O=C1CCCC2=C1C1(CCCCC1)N=C(Nc1nc3ccccc3s1)N2 | 6 | -2 | 55* | 0 | 0 | 4 | -14
C/C=C/c1ccc(Oc2nnnn2-c2ccc(C(N)=O)cc2)c(OC)c1 | 4 | -6 | 69* | -1 | 3 | 5 | 80*
Cc1cc(C)nc(SCc2ccc(C(=O)N/N=C3\CC(C)CC(C)(C)C3)cc2)n1 (stereo unspecified) | 1 | 1 | 47* | -3 | 5 | 3 | 46 | ATG4B conf=76*
O=C(NCc1ccccc1)[C@H]1CCCN1C(=O)[C@H]1CCCN1C(=O)c1ccc(OC(F)(F)F)cc1 | 2 | . | . | 1 | -2 | -4 | .
CCCOc1ccc(-c2nc(SCc3ccccc3)[nH]c(=O)c2C#N)cc1OC | 2 | -4 | 52* | 7 | 23 | -4 | 85*
COC(=O)NCc1ccc2c(c1)OCO2 | -2 | -2 | -7 | -5 | 0 | -1 | .
Cc1ccccc1NC(=O)C1c2cccc[n+]2CC(=O)N1Cc1ccc2c(c1)OCO2 (stereo unspecified) | -2 | 2 | 11 | 2 | 2 | -7 | .
O=C1CN(c2nc(-c3cccs3)nc3sc4c(c23)CCCC4)CCN1 | -4 | 6 | 76* | 4 | 5 | -2 | 87*
CCCCC(=O)N1CCN(C(=O)c2ccc3c(c2)nc(C)n3C2CCCC2)CC1 | 3 | . | . | 6 | 2 | 1 | .
Cc1cccc(NC(=S)Nc2ccc(Oc3ccccc3)cc2)n1 | 3 | 0 | 44* | -4 | 1 | 3 | 45 | ATG4B conf=67*
Clc1ccc(CSc2nnc(-c3ccccn3)n2Cc2ccco2)c(Cl)c1 | 5 | 4 | 41* | 0 | 10 | -1 | 55*
CCC(CC)NC(=O)O[C@H]1CC[C@@]23CCCN2C(=O)CCC[C@H]3[C@H]1C | 1 | . | . | 3 | . | -2 | .
O=C(NCc1ccco1)C1CCCN(S(=O)(=O)c2ccc(F)cc2)C1 (stereo unspecified) | 1 | . | . | 4 | 4 | -2 | .
c1ccc(Cn2ccc3ccc(-c4ccc5ccn(Cc6cccc(-c7cccs7)c6)c5c4)cc32)cc1 | -1 | . | . | -2 | 22 | 2 | .
CCOc1ccc(-n2c(SCc3ccc(C(=O)OC)o3)nc3c(c2=O)SCC3)cc1 | -3 | -6 | 60* | 0 | 0 | 1 | 77*
Cc1ccc(Oc2cc(NC(=O)CCCn3nc([N+](=O)[O-])cc3C)cc([N+](=O)[O-])c2)cc1 | -2 | 1 | 67* | -2 | 14 | 0 | 65*
Cc1nc(NS(=O)(=O)c2ccc(Br)cc2)c2c3c(sc2n1)CCC3 | 0 | -4 | 68* | 0 | 9 | -3 | 72*
Cc1ccc(-c2nnc(Nc3ccc(CC(N)=O)cc3)c3ccccc23)cc1S(=O)(=O)NCCO | 0 | -3 | 84* | 6 | 7 | 2 | 87*
SMILES | UHRF1 binding | CSN deneddyl inh | ATG4B inh | LEDGF integ inh | rCAG binder | MBD2 DNA inh | PLA2 ctr | others
O=C(O)COc1ccccc1/C=C1\SC(=S)N(/N=C/c2ccccc2O)C1=O | -1 | 13 | 48* | 5 | 11 | -6 | 35 | ATG4B conf=68*
O=C1Nc2cc(C(=O)N3CCc4ccccc4C3)ccc2S/C1=C\c1ccccc1 | -4 | 0 | 73* | -1 | 6 | 2 | 78*
CC(C)(C)c1[nH]nc2c1C(c1ccc(OC(=O)c3ccco3)cc1)C(C#N)=C(N)O2 (stereo unspecified) | -1 | -4 | 83* | 1 | -1 | -3 | 86*
O=C(Nc1ccc2c(c1)OCO2)NC1CCCCN(Cc2cccc(Cl)c2)C1=O (stereo unspecified) | 2 | . | . | -4 | 4 | 4 | .
COc1cc([C@H]2OC[C@H]3[C@@H]2CO[C@H]3c2ccc(O)c(OC)c2)ccc1O | 0 | 1 | -1 | -4 | 5 | 2 | .
Cn1cccc1-c1nc2ccccc2n1Cc1ccccc1 | 1 | 2 | 43* | 4 | -7 | 3 | 56*
O=C(O[C@H]1CC[C@@]23CCCN2C(=O)CCC[C@H]3C1)N1CCOCC1 | 4 | . | . | -1 | . | -1 | .
O=C(Nc1nc2c(Cl)cccc2s1)C1CC1 | 6 | 6 | -11 | 0 | 7 | 8 | .
O=C(COC(=O)c1cc(S(=O)(=O)N2CCOCC2)ccc1O)NCc1ccc2c(c1)OCO2 | -3 | -4 | 7 | 2 | 7 | 3 | .
C/C(=N/NC(=O)c1cccnc1)c1cccc(O)c1 | 0 | . | . | -1 | -1 | 5 | .
O=C(Nc1c(Cl)cccc1Cl)c1cc(-c2ccco2)on1 | 2 | 4 | 43* | 2 | 6 | 5 | 42 | ATG4B conf=67*

Screening data as filed in PubChem BioAssay.
